The sample as a whole holds a higher share of hits than the screen did.
NOD2-RIPK2 inh: blocks binding of human NOD2 to RIPK2. O43353. 0.38% of 360,000 active. CHO BLA complementation NOD2-RIPK2, CCF4 ratio. AID 624267. inhibition, % at 4.98 µM; in the data active means inhibition above about 21%;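 further: 0% = vehicle only and 100% = reference blocker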
TLR9-MyD88 block: inhibitors of human TLR9-MyD88 binding; CHO BLA complementation TLR9-MyD88, CCF4 FRET ratio; 0.21% of 340,000 active; Q9NR96+Q99836; inhibition, % at 4.98 µM;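 active means inhibition above the mean over all tested compounds plus 3 SD, cut at about 21% in these data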;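 further: 0% = DMSO only wells and 100% = clavulanate BLA inhibitor control wells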
Target sequence (Q99836 whole entry, looked up): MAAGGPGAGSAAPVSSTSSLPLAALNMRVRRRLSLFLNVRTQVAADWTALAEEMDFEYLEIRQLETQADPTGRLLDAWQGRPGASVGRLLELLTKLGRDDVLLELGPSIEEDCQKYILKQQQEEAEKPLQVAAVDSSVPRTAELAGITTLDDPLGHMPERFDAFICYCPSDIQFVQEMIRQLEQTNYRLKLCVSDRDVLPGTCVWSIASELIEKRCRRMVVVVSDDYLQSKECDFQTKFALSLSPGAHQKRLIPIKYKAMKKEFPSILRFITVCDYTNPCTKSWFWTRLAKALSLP
Target sequence (Q9NR96 whole entry, looked up): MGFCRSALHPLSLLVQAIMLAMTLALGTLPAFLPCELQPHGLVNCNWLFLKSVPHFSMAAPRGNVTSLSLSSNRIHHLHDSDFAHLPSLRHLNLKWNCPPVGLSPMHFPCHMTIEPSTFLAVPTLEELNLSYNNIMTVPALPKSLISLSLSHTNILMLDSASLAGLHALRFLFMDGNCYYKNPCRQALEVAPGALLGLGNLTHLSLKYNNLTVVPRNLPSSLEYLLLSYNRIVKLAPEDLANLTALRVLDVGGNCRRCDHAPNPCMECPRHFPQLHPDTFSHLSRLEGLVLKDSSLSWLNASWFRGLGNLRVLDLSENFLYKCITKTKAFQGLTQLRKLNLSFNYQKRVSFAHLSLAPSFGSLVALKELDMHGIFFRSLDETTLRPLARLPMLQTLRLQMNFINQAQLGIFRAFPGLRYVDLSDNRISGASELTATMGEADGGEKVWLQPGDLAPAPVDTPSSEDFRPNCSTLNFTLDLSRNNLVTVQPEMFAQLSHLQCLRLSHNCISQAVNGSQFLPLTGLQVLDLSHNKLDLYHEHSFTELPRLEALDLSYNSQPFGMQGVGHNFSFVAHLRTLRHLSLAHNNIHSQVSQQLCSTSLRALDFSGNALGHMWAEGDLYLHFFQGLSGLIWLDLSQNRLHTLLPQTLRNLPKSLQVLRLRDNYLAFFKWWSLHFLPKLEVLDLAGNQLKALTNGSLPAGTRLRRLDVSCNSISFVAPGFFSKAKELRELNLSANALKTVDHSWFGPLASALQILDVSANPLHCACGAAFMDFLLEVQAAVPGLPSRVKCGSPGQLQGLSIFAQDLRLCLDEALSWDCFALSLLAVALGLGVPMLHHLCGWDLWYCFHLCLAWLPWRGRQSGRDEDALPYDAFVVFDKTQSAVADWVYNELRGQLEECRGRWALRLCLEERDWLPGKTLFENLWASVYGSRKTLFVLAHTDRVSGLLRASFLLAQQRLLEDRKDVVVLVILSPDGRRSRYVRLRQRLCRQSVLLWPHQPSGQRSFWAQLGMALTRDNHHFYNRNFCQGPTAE
XBP1 UPR activ: activators of adaptive arm of unfolded protein response (XBP1) | 0.33% of 330,000 active | activation, % at 20 µM | CHO-XBP1 luciferase reporter, IRE1-XBP1 UPR activation, luminescence; percent of tunicamycin response, DMSO as zero | AID 463104;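 active means versus positive control, 20 µM dose yields 30% or more activation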;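 further: 100% = tunicamycin at 10 µg/mL and 0% = DMSO only wells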
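Material: CHO cell line with stable XBP1 luciferase reporter; schedule: 16-18 h cell attachment at 37 °C, then 6 h compound exposure; signal: glow luminescence from Steady-Glo reagent; medium: serum-containing F12 medium, 10% FBS; benchmarks: tunicamycin 10 µg/mL and vehicle-only wells; read-out: percent activation relative to tunicamycin reference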
CHOP inhibitor: CHOP inhibition in unfolded protein response. CHO-K1 CHOP-promoter luciferase, tunicamycin-induced, 15-18 h. inhibition, % at 10 µM. 3.8% of 220,000 active. AID 2732;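 active means compounds that reduced the stress-induced luciferase reporter signal by more than about 70% of percent inhibition, limit read from the data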;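 further: 0% = tunicamycin plus vehicle and 100% = wells without tunicamycin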
TLR4-MyD88 BLA: inhibitors of human TLR4-MyD88 binding | O00206+Q99836 | HeLa CL3-4 TLR4/MyD88 BLA complementation, FRET ratio | inhibition, % at 8.4 µM | 0.18% of 200,000 active | AID 861; in the data active means inhibition above about 25%;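 further: 0% = vehicle and 100% = reference inhibitor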
UPR CHOP act: apoptotic UPR (CHOP) activation; CHO-CHOP luciferase reporter, luminescence; percent of tunicamycin response over DMSO baseline; activation, % at 10 µM; 0.34% of 330,000 active;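 active means at 10 µM dose, activation of 40% or more, normalized to positive control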;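 further: 100% = tunicamycin at 10 µg/mL and 0% = DMSO alone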
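System: CHO-CHOP luciferase reporter cell line; amount: 500 cells/well; buffer or medium: F12 medium containing 10% fetal bovine serum; incubation: 6 h compound exposure at 37 °C after overnight seeding; measured by: luciferase luminescence after 10 min with Steady-Glo reagent; evaluation: % reporter activation, DMSO baseline versus tunicamycin full activation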
* marks the source's active call; other numbers are inactive results; . = no result given.

SMILES	NOD2-RIPK2 inh	TLR9-MyD88 block	XBP1 UPR activ	CHOP inhibitor	TLR4-MyD88 BLA	UPR CHOP act
CCCCCCCCCn1ccc(=N)cc1	-6	-6	7	76*	.	11
N#CCCN(C(=O)COC(=O)C1=NNC(=O)CC1)c1ccccc1	-5	-8	1	.	.	2
CC1Cc2nc(SCC(=O)Nc3nc4ccccc4s3)n(C)c(=O)c2S1 (stereo not drawn)	-5	-4	0	75*	-1	1
CC1Cc2ccccc2N1C(=O)CSc1nnc(Cn2nnc3ccccc32)n1C (stereo not drawn)	-4	2	-2	72*	5	1
O=C(COC(=O)c1c(Cl)ccc(Cl)c1Cl)NC(=O)NCc1ccccc1	-9	-3	-1	84*	5	0
COc1ccc(CCNC(=O)CSc2ccc3ccccc3c2)cc1OC	-4	5	3	31	-9	1
CCCCCOC(=O)Cn1c(=O)oc2ccccc21	-2	5	-2	43	0	1
O=C(N/N=C/c1ccc([N+](=O)[O-])cc1)c1cccc(N2CCCC2=O)c1	1	-2	-2	.	.	1
O=C1CN(C(=O)COC(=O)c2ccc[n+]([O-])c2)c2ccccc2N1	-35	-2	-3	-17	3	0
O=C(CN1C(=O)NC2(CCc3ccccc32)C1=O)Nc1ccccc1Cl (stereo not drawn)	0	-7	0	.	.	-2
COc1ccc2c(c1)-c1c(sn(-c3ccccc3)c1=S)C(C)(C)N2	-3	8	2	70*	-11	0
CCc1c(C)nc2ncnn2c1NCCc1ccc(Cl)cc1	-11	9	3	71*	17	1
CC1CC2(CCCCC2)N2C(=O)C(=O)c3cccc1c32 (stereo not drawn)	2	-1	3	75*	-8	-1
NC(=S)N1OC[C@@H]2COc3ccc4ccccc4c3[C@@H]21	-5	6	-4	77*	-6	-6
Cc1nc(C)c(C(=O)OCC(=O)Nc2cccc(C)c2C)s1	-15	-13	0	.	.	0
CC(=O)NC1=NC(=O)/C(=C/c2cn(C(C)=O)nc2-c2ccccc2)S1	-6	3	1	73*	-17	-2
Cc1ccc(OCCN2CCN(c3ncnc4sc(C)c(C)c34)CC2)cc1	-1	11	-3	72*	-9	3
Cc1ccccc1-c1nc(S(=O)(=O)c2ccc(Cl)cc2)c(NCCN2CCOCC2)o1	7	-3	-2	90*	-3	0
CC(C)(C)C1CCC(=NNc2ccc(S(N)(=O)=O)cc2[N+](=O)[O-])CC1 (stereo not drawn)	-9	-7	0	83*	4	3
COc1cccc(/C=N/Nc2snc(SC)c2C#N)c1	-6	6	2	81*	-9	4
Cc1nn(C)c(Nc2ccc(Br)cc2)c1Br	-7	-14	-1	74*	4	0
Cc1cc(N2C3CCC2CC(O)(c2ccc(F)cc2)C3)nc(-c2ccccc2)n1 (stereo not drawn)	-2	5	-1	72*	9	1
Nc1cccc2c1C(=O)N(C(=O)/C=C/c1cccc(Br)c1)C2=O	2	8	.	-3	.	.
Cc1ccc(C)c(COC(=O)CCN=C2NS(=O)(=O)c3ccccc32)c1	8	-4	-1	.	.	-1
CCCOc1cc(C)c(S(=O)(=O)n2ccc(C)n2)cc1C	-8	6	-5	93*	3	2
SMILES	NOD2-RIPK2 inh	TLR9-MyD88 block	XBP1 UPR activ	CHOP inhibitor	TLR4-MyD88 BLA	UPR CHOP act
COC(=O)c1ccc(N2CCOCC2)c(NC(=O)c2ccco2)c1	-5	-1	-7	.	.	2
Cc1cccc(C)c1N(C(=O)c1ccco1)C(C(=O)NC1CCCC1)c1ccncc1 (stereo not drawn)	-3	1	4	.	.	2
Cn1cccc1C(=O)NC(=O)COC(=O)CC12CC3CC(CC(C3)C1)C2	1	1	-1	80*	5	-3
CCOC(=O)n1c(=O)n(Cc2ccccc2)c2ccccc21	-1	3	-3	48	-1	2
CN=C1S/C(=C\c2cc(C)n(-c3ccccc3F)c2C)C(=O)N1C	-1	-21	0	96*	-2	-5
COc1cc(/C=C(\C#N)C(=O)N2CCOCC2)ccc1OCc1ccccc1	1	-13	6	-46	-11	1
Cc1cc(Nc2ccccc2)c2c([N+](=O)[O-])c(C)cc(C)c2n1	-4	-3	6	92*	0	-3
COc1ccc(NS(=O)(=O)c2ccc3c(c2)Cc2ccccc2-3)cn1	10	-4	-4	95*	1	-3
CCCCN(C=O)c1c(CC)nc2ccc(C(=O)N(C)Cc3ccco3)cn12	-10	.	.	.	.	.
COCCNC(=O)c1[nH]c(C(F)(F)F)nc1-c1ccccc1	-8	.	.	.	.	.
N#CC1(NC(=O)CN2CCc3ccccc3C2)CCCC1	-8	-4	-1	15	-6	-1
Cc1csc(N2CCCC2c2nc3cc(Cl)c(N4CCCCC4)cc3n2CCCO)n1 (stereo not drawn)	0	6	-1	.	.	-1
Cc1cc(C(=O)N/N=C/c2cc(Br)cc(Br)c2OC(=O)c2ccccc2)n[nH]1	.	.	5	81*	3	6
CC(C)CNC(=O)/C=C/C=C/CCCC/C=C/c1ccc2c(c1)OCO2	3	-11	0	.	.	-1
CCOC(=O)C(=CNc1cc(C)ccc1C)C(=O)OCC	-1	-6	1	88*	-5	4
COc1ccc(NC(=O)Cn2c(-c3ccccc3)cn(-c3ccc(C)cc3)c2=O)cc1	-3	12	0	72*	7	1
Cc1cc(C)c(C#N)c(SCC(=O)N2CCN(Cc3ccccc3)CC2)n1	-4	-5	-3	-14	-4	-4
COc1ccc(Cn2c(C(C)C)nc3sc4ccccc4c(=O)c3c2=O)cc1	-19	-12	0	79*	.	2
CC(N)C1CCC(C(=O)Nc2ccncc2)CC1 (stereo not drawn)	.	.	.	-6	.	.
Cc1ccc(S(=O)(=O)Oc2ccc3c(c2)O/C(=C\c2cccnc2)C3=O)cc1	5	5	-2	78*	-3	0
CCN(CC)S(=O)(=O)c1cccc(N=Nc2c(O)c3ccccc3oc2=O)c1	-7	-9	0	-12	.	3
O=C(CCN1C(=O)/C(=C\c2cccc(Br)c2)SC1=S)N1CCOCC1	-4	5	-4	.	.	11
CCOc1ccc(C(=O)c2cc([N+](=O)[O-])ccc2Cl)cc1	-83	1	4	82*	-4	0

Assay outcomes as filed in PubChem.
